Experimental findings from ChEMBL document CHEMBL4311989, “Anti-hepatitis-C virus activity and QSAR study of certain thiazolidinone and thiazolotriazine derivatives as potential NS5B polymerase inhibitors” (Eur J Med Chem, 2019) are described below.

The structures appear in SMILES notation.

In one data set the test system is Hepatitis C virus. Briefly: Antiviral activity against HCV genotype 1a infected in human Huh7.5 cells assessed as reduction in viral replication by measuring HCV core antigen level by ELISA. The conditions noted are these: subtype 1a. The class given is functional, organism-based, Hepacivirus hominis. Summed up:
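HCV GT1a replication in Huh-7.5 human hepatoma cells; HCV core protein quantified by core antigen ELISA per kit instructions. EC50 taken as concentration reducing HCV replication by 50%, with VCH-759 as reference.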
In general terms: In an ELISA, binding on a coated surface is turned into a signal by an enzyme label.

Data set [1] concerns the target RNA-directed RNA polymerase (Hepacivirus hominis, UniProt O39930). The data set is described as follows: Inhibition of recombinant HCV genotype 1a NS5B polymerase coincubated with HCV international ribosome entry site template sequence containing nucleotide residues 21-371 of HCV 5'-untranslated Escherichia coli DNA polymerase I region incubated for 3 hrs by scintillation/luminescence counter method. The arrangement: species or system Hepatitis C virus subtype 1a. In short, it runs like this:
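Recombinant GT1a NS5B RdRp, […] (GenBank AF356827), used at 0.26 ug/well; VCH-759 as non-nucleoside positive control; IC50 determined.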

In data set [2] the target is RNA-directed RNA polymerase (Hepacivirus hominis) (UniProt O39930). Briefly: Potency index, ratio of VCH-759 IC50 to compound IC50 for HCV genotype 1a recombinant NS5B polymerase coincubated with HCV international ribosome entry site template sequence containing nucleotide residues 21-371 of HCV 5'-untranslated Escherichia coli DNA polymerase I region. Particulars: Hepatitis C virus subtype 1a.

Data set [3] in a line: Selectivity index, ratio of CC50 for human RPTEC/TERT1 cells to EC50 for HCV infected in human Huh7.5 cells. The class given is toxicity, cell-based. Particulars: read-out: Ratio CC50/EC50. Summed up: (§1)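 SI computed as CC50 on THLE-2 or RPTEC/TERT1 (MTT viability) divided by EC50 from HCV-infected Huh7.5 cells (core antigen ELISA).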
The nature of data set [4]: Cytotoxicity against human RPTEC/TERT1 cells assessed as reduction in cell viability incubated for 24 hrs by MTT assay. The format is cell-based. In short, it runs like this:
(§2)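 Transformed normal human cells (THLE-2 liver epithelial; RPTEC/TERT1 proximal tubular epithelial) exposed to compound; viability read by MTT reduction to formazan. CC50 defined as concentration reducing cell viability by 50%; VCH-759 run as reference.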
A general note: Formazan colour is commonly taken as a measure of viable cells.

Data set [5] can be described thus: Selectivity index, ratio of CC50 for human THLE2 cells to EC50 for HCV infected in human Huh7.5 cells. The format is toxicity, cell-based. Particulars: THLE2 cells (CC50) and HCV-infected Huh7.5 cells (EC50). In short, it runs like this: as §1
A short description of data set [6]: Cytotoxicity against human THLE2 cells assessed as reduction in cell viability incubated for 24 hrs by MTT assay. The class given is cell-based, THLE-2. In short, it runs like this:
as §2

As usually defined, the EC50 is the concentration giving half of the maximal effect. In general, IC50 refers to the concentration at which inhibition is half-maximal. Consider `N=C1S/C(=C\c2ccccc2)C(=O)N1c1ccccc1`, for which the EC50 in the data set with Hepatitis C virus was determined as 11.1 µM. Further, the IC50 in data set [1] was 0.58 µM.
For `COc1ccc(N2CN=c3s/c(=C/c4ccccc4)c(=O)n3C2)cc1`, the half-maximal effective concentration (EC50) in the data set with Hepatitis C virus came out at 10.8 µM. Further, the IC50 in data set [1] was found to be 0.75 µM.
For `COc1ccc(/C=c2/sc3n(c2=O)CN(c2ccccc2)CN=3)cc1`, in that order: 12.6 µM and 0.2 µM.
For `O=c1/c(=C\c2ccc(Cl)cc2Cl)sc2n1CN(c1ccccc1)CN=2`, the EC50 in the data set with Hepatitis C virus came to 14.5 µM. Moreover, the IC50 in data set [1] was 1.37 µM.
The like results for `COc1ccc(/C=c2/sc3n(c2=O)CN(c2ccc(Cl)cc2)CN=3)cc1` were, in that order, 24.3 µM and 0.99 µM.
Consider `O=C(CN1C(=O)S/C(=C\c2ccccc2)C1=O)Nc1ccc(Cl)cc1`, for which, in the data set with Hepatitis C virus, the EC50 is 16.7 µM. The IC50 in data set [1] is 0.14 µM.
`O=c1/c(=C\c2ccc(F)cc2)sc2n1CN(c1ccc(Cl)cc1)CN=2`: the EC50 in the data set on Hepatitis C virus turned out to be 6.58 µM. The IC50 in data set [1] was determined as 0.2 µM.
Regarding `O=c1/c(=C\c2ccccc2)sc2n1CN(c1ccc(Cl)cc1)CN=2`, the EC50 with Hepatitis C virus worked out at 19.3 µM. Further, in data set [1], the IC50 is 0.49 µM.
For `COc1ccc(N2CN=c3s/c(=C/c4ccc(F)cc4)c(=O)n3C2)cc1`, the concentration giving a half-maximal response (EC50) in the data set with Hepatitis C virus was 40.1 µM. Besides, in data set [2], the Ratio IC50 fell in the range of 1 to 2. Besides, the IC50 in data set [1] stood at 0.07 µM.
Take `COc1ccc(NC(=O)CN2C(=O)S/C(=C\c3ccc(Cl)cc3)C2=O)cc1`: the EC50 in the data set with Hepatitis C virus was found to be 43.9 µM. In data set [1], the IC50 turned out to be 0.37 µM.
`O=C(CN1C(=O)S/C(=C\c2ccc(F)cc2)C1=O)Nc1ccccc1`: in the data set with Hepatitis C virus, the EC50 is 8.4 µM. In data set [1], the IC50 amounted to 0.14 µM.
For `O=C(CN1C(=O)S/C(=C\c2ccccc2Cl)C1=O)Nc1ccc(Cl)cc1`, in that order: 6.47 µM and 2.99 µM.
As for `O=C(CN1C(=O)S/C(=C\c2ccc(Cl)cc2)C1=O)Nc1ccc(Cl)cc1`, in the data set on Hepatitis C virus, the EC50 is 7.8 µM. In addition, the IC50 in data set [1] came out at 0.21 µM.
As to `COc1ccc(/C=C2\SC(=O)N(CC(=O)Nc3ccc(OC)cc3)C2=O)cc1`, the concentration giving a half-maximal response (EC50) in the data set with Hepatitis C virus was determined as 19.6 µM. Also, the IC50 in data set [1] worked out at 0.78 µM.
Take `O=c1/c(=C\c2ccc(Cl)cc2Cl)sc2n1CN(c1ccc(Cl)cc1)CN=2`: in the data set on Hepatitis C virus, the EC50 amounted to 9.5 µM. Moreover, the IC50 in data set [1] was 0.54 µM.
With `O=C(C/N=C1/S/C(=C\c2ccccc2)C(=O)N1c1ccccc1)Nc1ccccc1`, in the data set with Hepatitis C virus, the EC50 turned out to be 8.98 µM. The half-maximal inhibitory concentration (IC50) in data set [1] was 0.76 µM.
With `COc1ccc(/C=C2\SC(=O)N(CC(=O)Nc3ccc(Cl)cc3)C2=O)cc1`, in the data set on Hepatitis C virus, the EC50 came to 7.93 µM. The IC50 in data set [1] was 0.28 µM.
Consider `O=c1/c(=C\c2ccc(Cl)cc2)sc2n1CN(c1ccccc1)CN=2`, for which the EC50 with Hepatitis C virus came to 10.9 µM. In addition, the Ratio IC50 in data set [2] was 1 to 2. Besides, the IC50 in data set [1] was 0.12 µM.
As to `O=C(CN1C(=O)S/C(=C\c2ccc(Cl)cc2Cl)C1=O)Nc1ccccc1`, the EC50 with Hepatitis C virus was 10.8 µM. Further, the IC50 in data set [1] worked out at 0.44 µM.
Consider `O=C(CN1C(=O)S/C(=C\c2ccc(Cl)cc2Cl)C1=O)Nc1ccc(Cl)cc1`, for which, in the data set on Hepatitis C virus, the EC50 was 44 µM. The IC50 in data set [1] worked out at 5.12 µM.
Take `O=C(CN1C(=O)S/C(=C\c2ccc(Cl)cc2)C1=O)Nc1ccccc1`: in the data set with Hepatitis C virus, the EC50 worked out at 11.1 µM. In addition, in data set [2], the Ratio IC50 lay within 1 to 2. Also, in data set [1], the IC50 was determined as 0.085 µM.
Regarding `COc1ccc(/C=c2/sc3n(c2=O)CN(c2ccc(OC)cc2)CN=3)cc1`, the EC50 with Hepatitis C virus was 9.54 µM. Further, in data set [1], the IC50 is 0.54 µM.
Take `O=c1/c(=C\c2ccccc2)sc2n1CN(c1ccccc1)CN=2`: the EC50 with Hepatitis C virus turned out to be 13.3 µM. Besides, the IC50 in data set [1] worked out at 0.62 µM.
Turning to `O=c1/c(=C\c2ccccc2Cl)sc2n1CN(c1ccccc1)CN=2`, the EC50 in the data set on Hepatitis C virus is 30.7 µM. The IC50 in data set [1] worked out at 0.43 µM.
Regarding `O=c1/c(=C\c2ccc(F)cc2)sc2n1CN(c1ccccc1)CN=2`, in the data set on Hepatitis C virus, the EC50 worked out at 18.7 µM. Moreover, the IC50 in data set [1] amounted to 2.2 µM.
With `O=c1/c(=C\c2ccc(Cl)cc2)sc2n1CN(c1ccc(Cl)cc1)CN=2`, in the data set with Hepatitis C virus, the EC50 worked out at 10.8 µM. Besides, in data set [1], the 50% inhibitory concentration (IC50) worked out at 1.82 µM.
Regarding `COc1ccc(NC(=O)CN2C(=O)S/C(=C\c3ccc(Cl)cc3Cl)C2=O)cc1`, the half-maximal effective concentration (EC50) with Hepatitis C virus turned out to be 43.9 µM. Further, the IC50 in data set [1] amounted to 0.32 µM.
For `COc1ccc(N2CN=c3s/c(=C/c4ccc(Cl)cc4Cl)c(=O)n3C2)cc1`, the EC50 in the data set with Hepatitis C virus came to 13.2 µM. Besides, the 50% inhibitory concentration (IC50) in data set [1] turned out to be 0.22 µM.
By CC50 is commonly meant the concentration that lowers cell viability or growth by half. `O=C(CN1C(=O)S/C(=C\c2ccccc2Cl)C1=O)Nc1ccccc1`: the selectivity ratio was 42.5 in data set [3] and 27 in data set [5]. In addition, the EC50 with Hepatitis C virus amounted to 3.8 µM. Also, the CC50 at 24 h is 161 µM in data set [4] and 103 µM in data set [6]. Moreover, the Ratio IC50 in data set [2] came to 4. For the same compound, the IC50 in data set [1] is 0.035 µM.
For the compound `COc1ccc(/C=C2\SC(=O)N(CC(=O)Nc3ccccc3)C2=O)cc1`, the concentration giving a half-maximal response (EC50) in the data set with Hepatitis C virus came to 11.6 µM. Also, the IC50 in data set [1] came out at 0.25 µM.
Turning to `COc1ccc(NC(=O)CN2C(=O)S/C(=C\c3ccc(F)cc3)C2=O)cc1`, the EC50 in the data set with Hepatitis C virus stood at 10.8 µM. In addition, the IC50 in data set [1] came to 0.39 µM.
`COc1ccc(NC(=O)CN2C(=O)S/C(=C\c3ccccc3Cl)C2=O)cc1`: the EC50 in the data set on Hepatitis C virus stood at 11 µM. Besides, the IC50 in data set [1] worked out at 1.2 µM.
As to `O=C(CN1C(=O)S/C(=C\c2ccc(F)cc2)C1=O)Nc1ccc(Cl)cc1`, in the data set on Hepatitis C virus, the EC50 worked out at 16.9 µM. For the same compound, in data set [2], the Ratio IC50 lay within 1 to 2. For the same compound, in data set [1], the IC50 is 0.1 µM.
As for `COc1ccc(N2CN=c3s/c(=C/c4ccccc4Cl)c(=O)n3C2)cc1`, the EC50 with Hepatitis C virus is 13.5 µM. Further, in data set [1], the IC50 was found to be 1.26 µM.
Consider `COc1ccc(N2CN=c3s/c(=C/c4ccc(Cl)cc4)c(=O)n3C2)cc1`, for which the EC50 in the data set on Hepatitis C virus was 10.3 µM. Moreover, the IC50 in data set [1] is 3.53 µM.
On to `COc1ccc(NC(=O)CN2C(=O)S/C(=C\c3ccccc3)C2=O)cc1`, for which the EC50 with Hepatitis C virus was 10.6 µM. Moreover, in data set [1], the IC50 came to 0.45 µM.
Regarding `O=c1/c(=C\c2ccccc2Cl)sc2n1CN(c1ccc(Cl)cc1)CN=2`, the EC50 in the data set on Hepatitis C virus turned out to be 13.8 µM. In addition, the Ratio IC50 in data set [2] was in the range of 1 to 2. For the same compound, in data set [1], the IC50 was 0.09 µM.
In the case of `O=C(CN1C(=O)S/C(=C\c2ccccc2)C1=O)Nc1ccccc1`, the EC50 with Hepatitis C virus was determined as 19.6 µM. In data set [1], the IC50 turned out to be 4.8 µM.
As for `CC1CCC(C(=O)N(c2cc(-c3ccccc3)sc2C(=O)O)C2CCC(O)CC2)CC1` (configuration not stated) [VCH-759], the selectivity ratio stood at 15.4 in data set [3] and 11.7 in data set [5]. Besides, the EC50 in the data set on Hepatitis C virus worked out at 5.29 µM. In addition, the CC50 at 24 h is 81.3 µM in data set [4] and 61.8 µM in data set [6]. In addition, the IC50 in data set [1] turned out to be 0.14 µM.
